# From ChEMBL document CHEMBL1649571, “In vitro activity of TR-700, the active ingredient of the antibacterial prodrug TR-701, a novel oxazolidinone antibacterial agent” (2009)
# Key:
# Assay type in all cases: functional
# [1] = test system: Enterococcus faecalis; experiment: Antibacterial activity against vancomycin-susceptible Enterococcus faecalis by CLSI M7-A7 broth microdilution method
# Outline: (§1)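 Reference broth microdilution MIC under aerobic conditions on recent (2005–2008) clinical isolates from U.S. and non-U.S. sites. QC strains run alongside, required to fall within published CLSI ranges.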
# [2] = test system: Enterococcus faecalis; experiment: Antibacterial activity against vancomycin-resistant Enterococcus faecalis by CLSI M7-A7 broth microdilution method; outline: as §1
# [3] = test system: Enterococcus faecium; experiment: Antibacterial activity against vancomycin-susceptible Enterococcus faecium by CLSI M7-A7 broth microdilution method; outline: as §1
# [4] = test system: Enterococcus faecium; experiment: Antibacterial activity against vancomycin-resistant Enterococcus faecium by CLSI M7-A7 broth microdilution method; outline: as §1
# [5] = test system: Streptococcus pneumoniae; experiment: Antibacterial activity against penicillin-susceptible Streptococcus pneumoniae by CLSI M7-A7 broth microdilution method; outline: as §1
# [6] = test system: Streptococcus pneumoniae; experiment: Antibacterial activity against penicillin-intermediate Streptococcus pneumoniae by CLSI M7-A7 broth microdilution method; outline: as §1
# [7] = test system: Streptococcus pneumoniae; experiment: Antibacterial activity against penicillin-resistant Streptococcus pneumoniae by CLSI M7-A7 broth microdilution method; outline: as §1
# [8] = test system: Streptococcus pyogenes; experiment: Antibacterial activity against Streptococcus pyogenes by CLSI M7-A7 broth microdilution broth microdilution method; outline: as §1
# [9] = test system: Streptococcus agalactiae; experiment: Antibacterial activity against Streptococcus agalactiae by CLSI M7-A7 broth microdilution method; outline: as §1
# [10] = test system: Staphylococcus aureus; experiment: Antibacterial activity against methicillin-susceptible Staphylococcus aureus by CLSI M7-A7 broth microdilution method; outline: as §1
# [11] = test system: Staphylococcus aureus; experiment: Antibacterial activity against methicillin-resistant Staphylococcus aureus by CLSI M7-A7 broth microdilution method; outline: as §1
# [12] = test system: Staphylococcus aureus; experiment: Antibacterial activity against community-acquired methicillin-resistant Staphylococcus aureus by CLSI M7-A7 broth microdilution method; outline: as §1
# [13] = test system: Staphylococcus epidermidis; experiment: Antibacterial activity against methicillin-susceptible Staphylococcus epidermidis by CLSI M7-A7 broth microdilution method
# [14] = test system: Staphylococcus epidermidis; experiment: Antibacterial activity against methicillin-resistant Staphylococcus epidermidis by CLSI M7-A7 broth microdilution method; outline: as §1
# [15] = test system: Bacteroides fragilis; experiment: Antibacterial activity against Bacteroides fragilis by CLSI M11-A7 agar dilution method
# Outline: (§2)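 Recent (2005 to 2008) clinical isolates. Anaerobes grown 48 h in an anaerobic glove box, with inoculum suspensions made in prereduced broth inside the box. A Steers replicator stamped the inoculum onto drug-supplemented agar. After absorption, plates were incubated 48 h at 37°C, then removed from the box and the MIC read. QC strains were run against the CLSI ranges.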
# [16] = test system: Phocaeicola vulgatus; experiment: Antibacterial activity against Bacteroides vulgatus by CLSI M11-A7 agar dilution method; outline: as §2
# [17] = test system: Bacteroides thetaiotaomicron; experiment: Antibacterial activity against Bacteroides thetaiotaomicron by CLSI M11-A7 agar dilution method; outline: as §2
# [18] = test system: Bacteroides ovatus; experiment: Antibacterial activity against Bacteroides ovatus by CLSI M11-A7 agar dilution method; outline: as §2
# [19] = test system: Clostridium perfringens; experiment: Antibacterial activity against Clostridium perfringens by CLSI M11-A7 agar dilution method
# Outline: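 Reference agar dilution MIC on recent (2005–2008) clinical isolates. Cultures grown 48 h in an anaerobic glove box; inoculum suspended in prereduced broth inside the box and stamped by Steers replicator onto drug-supplemented agar. Plates incubated 48 h at 37°C before MIC reading. QC strains run alongside, required to fall within CLSI ranges.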
# [20] = test system: Peptostreptococcus anaerobius; experiment: Antibacterial activity against Peptostreptococcus anaerobius by CLSI M11-A7 agar dilution method; outline: as §2
# [21] = test system: Parvimonas micra; experiment: Antibacterial activity against Peptostreptococcus micros by CLSI M11-A7 agar dilution method; outline: as §2
# [22] = test system: Porphyromonas asaccharolytica; experiment: Antibacterial activity against Porphyromonas asaccharolytica by CLSI M11-A7 agar dilution method; outline: as §2
# [23] = test system: Prevotella sp.; experiment: Antibacterial activity against Prevotella sp. by CLSI M11-A7 agar dilution method; outline: as §2
# [24] = test system: Haemophilus influenzae; experiment: Antibacterial activity against Haemophilus influenzae by CLSI M7-A7 broth microdilution method
# Outline: (§3)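 Recent (2005 to 2008) clinical isolates from U.S. (80%) and non-U.S. (20%) sites. Aerobic MICs were determined by CLSI reference broth microdilution, with quality control strains checked against the published CLSI ranges.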
# [25] = test system: Moraxella catarrhalis; experiment: Antibacterial activity against Moraxella catarrhalis by CLSI M7-A7 broth microdilution method; outline: as §3
smiles,measurement,setting,value
CN[C@H](CC(C)C)C(=O)N[C@H]1C(=O)N[C@@H](CC(N)=O)C(=O)N[C@H]2C(=O)N[C@H]3C(=O)N[C@H](C(=O)N[C@H](C(=O)O)c4cc(O)cc(O)c4-c4cc3ccc4O)[C@H](O)c3ccc(c(Cl)c3)Oc3cc2cc(c3O[C@@H]2O[C@H](CO)[C@@H](O)[C@H](O)[C@H]2O[C@H]2C[C@](C)(N)[C@H](O)[C@H](C)O2)Oc2ccc(cc2Cl)[C@H]1O [VANCOMYCIN],MIC50,[1],1 µg/mL
same,MIC90,[1],2 µg/mL
same,MIC50,[2],> 32 µg/mL
same,MIC90,[2],> 32 µg/mL
same,MIC50,[3],1 µg/mL
same,MIC90,[3],1 µg/mL
same,MIC50,[4],> 32 µg/mL
same,MIC90,[4],> 32 µg/mL
same,MIC50,[5],0.25 µg/mL
same,MIC90,[5],0.5 µg/mL
same,MIC,[6],0.25 µg/mL
same,MIC50,[6],0.25 µg/mL
same,MIC90,[6],0.5 µg/mL
same,MIC50,[7],0.25 µg/mL
same,MIC90,[7],0.5 µg/mL
same,MIC50,[8],0.5 µg/mL
same,MIC90,[8],0.5 µg/mL
same,MIC50,[9],0.5 µg/mL
same,MIC90,[9],0.5 µg/mL
same,MIC50,[10],1 µg/mL
same,MIC90,[10],1 µg/mL
same,MIC50,[11],1 µg/mL
same,MIC90,[11],1 µg/mL
same,MIC50,[12],4 µg/mL
same,MIC90,[12],4 µg/mL
same,MIC50,[13],2 µg/mL
same,MIC90,[13],2 µg/mL
same,MIC50,[14],2 µg/mL
same,MIC90,[14],2 µg/mL
Cc1ncc([N+](=O)[O-])n1CCO [METRONIDAZOLE],MIC50,[15],0.12 µg/mL
same,MIC90,[15],1 µg/mL
same,MIC50,[16],0.25 µg/mL
same,MIC90,[16],0.25 µg/mL
same,MIC50,[17],1 µg/mL
same,MIC90,[17],1 µg/mL
same,MIC50,[18],1 µg/mL
same,MIC90,[18],1 µg/mL
same,MIC50,[19],1 µg/mL
same,MIC90,[19],> 32 µg/mL
same,MIC50,[20],0.5 µg/mL
same,MIC90,[20],1 µg/mL
same,MIC,[21],≤ 0.06 µg/mL
same,MIC50,[21],≤ 0.06 µg/mL
same,MIC90,[21],> 32 µg/mL
same,MIC50,[22],1 µg/mL
same,MIC90,[22],1 µg/mL
same,MIC50,[23],0.5 µg/mL
same,MIC90,[23],> 32 µg/mL
C[C@@H](O)[C@H]1C(=O)N2C(C(=O)O)=C(SCCNC=N)C[C@H]12 [IMIPENEM ANHYDROUS],MIC,[15],0.12 µg/mL
same,MIC50,[15],0.12 µg/mL
same,MIC90,[15],0.5 µg/mL
same,MIC,[16],0.25 µg/mL
same,MIC50,[16],0.25 µg/mL
same,MIC90,[16],0.5 µg/mL
same,MIC50,[17],0.5 µg/mL
same,MIC90,[17],1 µg/mL
same,MIC50,[18],0.25 µg/mL
same,MIC90,[18],0.5 µg/mL
same,MIC50,[19],0.12 µg/mL
same,MIC90,[19],0.5 µg/mL
same,MIC50,[20],0.06 µg/mL
same,MIC90,[20],1 µg/mL
same,MIC,[21],≤ 0.03 µg/mL
same,MIC50,[21],≤ 0.03 µg/mL
same,MIC90,[21],≤ 0.03 µg/mL
same,MIC,[22],≤ 0.03 µg/mL
same,MIC50,[22],< 0.03 µg/mL
same,MIC90,[22],0.06 µg/mL
same,MIC50,[23],≤ 0.06 µg/mL
same,MIC90,[23],1 µg/mL
Cc1onc(-c2ccccc2)c1C(=O)N[C@@H]1C(=O)N2[C@@H]1SC(C)(C)[C@@H]2C(=O)O [OXACILLIN],MIC50,[10],0.25 µg/mL
same,MIC90,[10],0.5 µg/mL
same,MIC50,[11],32 µg/mL
same,MIC90,[11],32 µg/mL
same,MIC50,[12],32 µg/mL
same,MIC90,[12],32 µg/mL
same,MIC50,[13],0.12 µg/mL
same,MIC90,[13],0.25 µg/mL
same,MIC50,[14],16 µg/mL
same,MIC90,[14],> 32 µg/mL
Cn1nnc(-c2ccc(-c3ccc(N4C[C@H](CO)OC4=O)cc3F)cn2)n1 [TEDIZOLID],MIC50,[1],0.5 µg/mL
same,MIC90,[1],1 µg/mL
same,MIC50,[2],0.5 µg/mL
same,MIC90,[2],0.5 µg/mL
same,MIC50,[3],0.5 µg/mL
same,MIC90,[3],1 µg/mL
same,MIC50,[4],0.5 µg/mL
same,MIC90,[4],0.5 µg/mL
same,MIC50,[5],0.25 µg/mL
same,MIC90,[5],0.25 µg/mL
same,MIC50,[6],0.25 µg/mL
same,MIC90,[6],0.25 µg/mL
same,MIC50,[7],0.25 µg/mL
same,MIC90,[7],0.25 µg/mL
same,MIC50,[8],0.25 µg/mL
same,MIC90,[8],0.5 µg/mL
same,MIC50,[9],0.25 µg/mL
same,MIC90,[9],0.5 µg/mL
same,MIC50,[24],8 µg/mL
same,MIC90,[24],16 µg/mL
same,MIC50,[25],2 µg/mL
same,MIC90,[25],4 µg/mL
same,MIC50,[15],4 µg/mL
same,MIC90,[15],4 µg/mL
same,MIC50,[16],2 µg/mL
same,MIC90,[16],4 µg/mL
same,MIC,[17],2 µg/mL
same,MIC50,[17],2 µg/mL
same,MIC90,[17],2 µg/mL
same,MIC50,[18],2 µg/mL
same,MIC90,[18],8 µg/mL
same,MIC50,[19],0.5 µg/mL
same,MIC90,[19],2 µg/mL
same,MIC50,[20],0.25 µg/mL
same,MIC90,[20],0.5 µg/mL
same,MIC50,[21],0.25 µg/mL
same,MIC90,[21],0.5 µg/mL
same,MIC,[22],0.25 µg/mL
same,MIC50,[22],0.25 µg/mL
same,MIC90,[22],0.5 µg/mL
same,MIC50,[23],1 µg/mL
same,MIC90,[23],4 µg/mL
same,MIC50,[10],0.5 µg/mL
same,MIC90,[10],0.5 µg/mL
same,MIC50,[11],0.5 µg/mL
same,MIC90,[11],0.5 µg/mL
same,MIC50,[12],0.5 µg/mL
same,MIC90,[12],0.5 µg/mL
same,MIC50,[13],0.25 µg/mL
same,MIC90,[13],0.5 µg/mL
same,MIC50,[14],0.25 µg/mL
same,MIC90,[14],0.5 µg/mL
CC(=O)NC[C@H]1CN(c2ccc(N3CCOCC3)c(F)c2)C(=O)O1 [LINEZOLID],MIC50,[1],2 µg/mL
same,MIC90,[1],2 µg/mL
same,MIC50,[2],2 µg/mL
same,MIC90,[2],2 µg/mL
same,MIC50,[3],2 µg/mL
same,MIC90,[3],4 µg/mL
same,MIC50,[4],2 µg/mL
same,MIC90,[4],2 µg/mL
same,MIC50,[5],1 µg/mL
same,MIC90,[5],1 µg/mL
same,MIC50,[6],1 µg/mL
same,MIC90,[6],1 µg/mL
same,MIC50,[7],1 µg/mL
same,MIC90,[7],1 µg/mL
same,MIC50,[8],1 µg/mL
same,MIC90,[8],2 µg/mL
same,MIC50,[9],2 µg/mL
same,MIC90,[9],2 µg/mL
same,MIC50,[24],16 µg/mL
same,MIC90,[24],32 µg/mL
same,MIC50,[25],8 µg/mL
same,MIC90,[25],8 µg/mL
same,MIC,[15],4 µg/mL
same,MIC50,[15],4 µg/mL
same,MIC90,[15],4 µg/mL
same,MIC,[16],2 µg/mL
same,MIC50,[16],2 µg/mL
same,MIC90,[16],4 µg/mL
same,MIC,[17],4 µg/mL
same,MIC50,[17],4 µg/mL
same,MIC90,[17],8 µg/mL
same,MIC50,[18],8 µg/mL
same,MIC90,[18],8 µg/mL
same,MIC50,[19],2 µg/mL
same,MIC90,[19],4 µg/mL
same,MIC50,[20],1 µg/mL
same,MIC90,[20],2 µg/mL
same,MIC50,[21],1 µg/mL
same,MIC90,[21],2 µg/mL
same,MIC50,[22],1 µg/mL
same,MIC90,[22],2 µg/mL
same,MIC50,[23],2 µg/mL
same,MIC90,[23],4 µg/mL
same,MIC50,[10],2 µg/mL
same,MIC90,[10],4 µg/mL
same,MIC50,[11],2 µg/mL
same,MIC90,[11],4 µg/mL
same,MIC50,[12],2 µg/mL
same,MIC90,[12],4 µg/mL
same,MIC50,[13],1 µg/mL
same,MIC90,[13],2 µg/mL
same,MIC50,[14],1 µg/mL
same,MIC90,[14],2 µg/mL
